Read-outs that look alike come from different tables or passages of the source.
Key:
NIH 3T3 cells = assay: CellTiter-Glo cytotoxicity qHTS, NIH 3T3; format: cell-based, murine; conditions: for cell killing of NIH 3T3 cells (in words): 48 hr; for EC50: read-out: EC50 NIH 3T3; for cell killing of NIH 3T3 compared with cancer cell line KB-3–1 (in words): pan-active outliers, 12 dose-point confirmation
In short: (§1)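 HEK 293 (250 cells/well) or NIH 3T3 (400 cells/well) are seeded in 5 μL. Dosing: annotated library 8-pt (0.6 nM–46 μM) or 11-pt (0.8 nM–46 μM); diversity library 4-pt, mostly 115, 58, 12 and 2.3 μM; cherry-picks confirmed over 12 points, 0.3 nM–46 μM final. Incubate 48 hr at 37 °C, then read CellTiter-Glo luminescence after 10 min. Normalize to DMSO and 9.2 μM bortezomib; EC50 from a four-parameter logistic fit.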

CRL-7250 cells = assay: CellTiter-Glo cytotoxicity qHTS, CRL-7250; format: cell-based, human; conditions: for cell killing of CRL-7250 cells (in words): CellTiter-Glo, 48 hr
In short: (§2)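 CRL-7250 (primary) or HaCat cells are seeded at 500 cells/well in 5 μL medium. Test compound is pin-transferred as an 8-pt series (0.6 nM–46 μM, 1:5) or an 11-pt series (0.8 nM–46 μM, 1:3). Incubate 48 hr at 37 °C and 85% humidity. Add CellTiter-Glo and read luminescence after 10 min at room temperature. Normalize to DMSO (0%) and 9.2 μM bortezomib (−100%); EC50 comes from a four-parameter logistic fit.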

HEK 293 cells = assay: CellTiter-Glo cytotoxicity qHTS, HEK 293; format: cell-based, human; conditions: for cell killing of HEK 293 cells (in words): 48 hr; for EC50: read-out: EC50 HEK 293; for cell killing of HEK 293 compared with cancer cell line KB-3–1 (in words): pan-active outliers, 12 dose-point confirmation
In short: as §1

KB 3–1 cells = assay: CellTiter-Glo cytotoxicity qHTS, KB 3-1; format: cell-based, human; conditions: for cell killing of KB 3–1 cells (in words): 48 hr; for EC50: read-out: EC50 KB 3–1
In short: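 HeLa-derived KB 3–1 cells are seeded at 500 cells/well in 5 μL. Annotated library is tested 8-pt (0.6 nM–46 μM, 1:5) or 11-pt (0.8 nM–46 μM, 1:3); cherry-picks are retested 12-pt, 0.3 nM–46 μM final. Incubate 48 hr at 37 °C, then read CellTiter-Glo luminescence after 10 min at room temperature. Normalize to DMSO and 9.2 μM bortezomib; EC50 from a four-parameter logistic fit.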

[1] = target: Photinus pyralis luciferase (Photinus pyralis, UniProt P08659); assay: Firefly luciferase inhibition assay; format: biochemical; conditions: read-out: EC50 Luciferase; 10 nM Photinus pyralis luciferase, 10 μM ATP, 10 μM D-Luciferin
HEK293 cells = assay: Bright-field microscopy of treated cells; format: cell-based, human; conditions: 48 hr, at concentrations suggested to be cytotoxic by CTG dose-response data
[2] = target: T1, CTG engineered firefly luciferase (Photuris pensylvanica, UniProt Q27757); assay: CellTiter-Glo luciferase counter-assay; format: biochemical; conditions: read-out: EC50 CTG Luciferase; cell-free media with CTG and ATP added as substrate
T1 sequence (Q27757 1-545): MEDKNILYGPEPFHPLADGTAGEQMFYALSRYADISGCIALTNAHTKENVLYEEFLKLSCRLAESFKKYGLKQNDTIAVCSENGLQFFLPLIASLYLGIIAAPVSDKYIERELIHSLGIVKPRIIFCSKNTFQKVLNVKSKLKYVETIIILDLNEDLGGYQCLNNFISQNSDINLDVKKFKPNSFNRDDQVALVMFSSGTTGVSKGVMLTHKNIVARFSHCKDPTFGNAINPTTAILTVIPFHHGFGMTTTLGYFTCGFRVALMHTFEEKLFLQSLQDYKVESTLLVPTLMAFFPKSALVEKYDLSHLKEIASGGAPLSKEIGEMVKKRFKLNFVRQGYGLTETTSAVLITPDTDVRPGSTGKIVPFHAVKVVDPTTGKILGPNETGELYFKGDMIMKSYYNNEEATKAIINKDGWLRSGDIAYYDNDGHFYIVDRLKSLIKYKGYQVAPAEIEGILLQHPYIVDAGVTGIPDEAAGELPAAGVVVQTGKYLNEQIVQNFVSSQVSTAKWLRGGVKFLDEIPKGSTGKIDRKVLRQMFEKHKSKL

HaCat cells = assay: CellTiter-Glo cytotoxicity qHTS, HaCat; format: cell-based, human
In short: as §2

[3] = CellTiter-Glo, 48 hr incubation

Chain of Photinus pyralis luciferase (P08659 whole entry): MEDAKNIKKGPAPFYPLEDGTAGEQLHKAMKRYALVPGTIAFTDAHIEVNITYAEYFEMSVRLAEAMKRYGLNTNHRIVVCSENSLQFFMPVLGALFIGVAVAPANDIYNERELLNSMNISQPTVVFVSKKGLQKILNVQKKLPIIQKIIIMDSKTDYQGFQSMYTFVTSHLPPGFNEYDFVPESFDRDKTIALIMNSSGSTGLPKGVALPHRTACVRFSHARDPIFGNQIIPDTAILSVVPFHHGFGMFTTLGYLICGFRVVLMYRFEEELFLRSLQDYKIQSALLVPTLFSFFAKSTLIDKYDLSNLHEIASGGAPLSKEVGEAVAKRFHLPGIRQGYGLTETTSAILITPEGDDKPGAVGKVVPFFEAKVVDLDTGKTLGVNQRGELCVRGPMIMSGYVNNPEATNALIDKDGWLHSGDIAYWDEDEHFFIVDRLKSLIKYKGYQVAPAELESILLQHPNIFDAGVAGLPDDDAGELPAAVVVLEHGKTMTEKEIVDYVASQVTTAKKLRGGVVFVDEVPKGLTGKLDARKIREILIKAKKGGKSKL

c1cc(-c2cnn3cc(-c4ccc(N5CCNCC5)cc4)cnc23)c2cccnc2c1 [LDN-212854]
cell killing of NIH 3T3 cells (in words) (NIH 3T3 cells; CellTiter-Glo): no effect
cell killing of CRL-7250 cells (in words) (CRL-7250 cells): no effect
cell killing of HEK 293 cells (in words) (HEK 293 cells; CellTiter-Glo): partial killing
EC50 (HEK 293 cells; [3]): 16400 nM
cell killing of KB 3–1 cells (in words) (KB 3–1 cells; CellTiter-Glo): complete killing
EC50 (KB 3–1 cells; [3]): 4100 nM

COc1cccc(-c2ncc3c(n2)OCCN(c2ccccc2)C3=O)c1 [NCGC00413522]
EC50 [1]: 890 nM
cell growth by bright-field microscopy (HEK293 cells): unaffected cell growth
EC50 [2]: 26600 nM

O=C1c2cnc(-c3cc4ccccc4o3)nc2OCCN1c1ccccc1 [NCGC00413607]
EC50 [1]: 80 nM
cell growth by bright-field microscopy (HEK293 cells): unaffected cell growth
EC50 [2]: 7300 nM

O=C(c1ccc(Cl)cc1)N1CCOCC2(CN(Cc3cc(F)cc(F)c3)C2)C1 [NCGC00419015]
EC50 (NIH 3T3 cells; [3]): 720 nM
EC50 (HEK 293 cells; [3]): 510 nM
EC50 (KB 3–1 cells; [3]): 640 nM

Cc1nn2c(c1-c1ccccc1-c1ccccc1)N(CC1CC1)CCC2 [NCGC00420435]
cell killing of NIH 3T3 compared with cancer cell line KB-3–1 (in words) (NIH 3T3 cells): greater cell killing
cell killing of HEK 293 compared with cancer cell line KB-3–1 (in words) (HEK 293 cells): greater cell killing

Cc1nn2c(c1-c1ccccc1Oc1ccccc1)N(Cc1ccccc1O)CCC2 [NCGC00420455]
cell killing of NIH 3T3 compared with cancer cell line KB-3–1 (in words) (NIH 3T3 cells): greater cell killing
cell killing of HEK 293 compared with cancer cell line KB-3–1 (in words) (HEK 293 cells): greater cell killing

Cc1nn2c(c1-c1ccccc1-c1ccccc1)N(Cc1ccc(O)cc1)CCC2 [NCGC00420512]
cell killing of NIH 3T3 compared with cancer cell line KB-3–1 (in words) (NIH 3T3 cells): greater cell killing
cell killing of HEK 293 compared with cancer cell line KB-3–1 (in words) (HEK 293 cells): greater cell killing

O=C(Nc1ccccc1)OC[C@H]1C[C@@H]2CCN1C[C@@H]2c1cc(C2CCCC2)nc(-c2ccncc2)n1 [NCGC00421344]
potency in HEK 293 cell relative to the other two cell lines (NIH 3T3, KB 3–1) (HEK 293 cells; CellTiter-Glo EC50 comparison): > 10 fold

COc1ncc2cc(C(=O)Nc3cc(C(=O)NCc4cccc(Cl)c4)ccc3Cl)c(=O)[nH]c2n1 [TC-S7004]
cell killing of HaCat cells (in words) (HaCat cells; CellTiter-Glo, 48 hr): no effect
cell killing of NIH 3T3 cells (in words) (NIH 3T3 cells; CellTiter-Glo): no effect
cell killing of CRL-7250 cells (in words) (CRL-7250 cells): no effect
cell killing of HEK 293 cells (in words) (HEK 293 cells; CellTiter-Glo): no effect
cell killing of KB 3–1 cells (in words) (KB 3–1 cells; CellTiter-Glo): complete killing
EC50 (KB 3–1 cells; [3]): 3200 nM

CC(C)C[C@H](NC(=O)[C@@H](NC(=O)c1cccc(-c2ccccc2)n1)[C@@H](C)O)B(O)O [delanzomib]
EC50 (HaCat cells; Homo sapiens, HaCaT, 48 h, read-out: EC50 HaCat): 326 nM
EC50 (NIH 3T3 cells; Mus musculus, NIH3T3, 48 h): 82 nM
EC50 (CRL-7250 cells; Homo sapiens, 48 h, read-out: EC50 CRL-7250): 205 nM
EC50 (HEK 293 cells; Homo sapiens, HEK293, 48 h): 148 nM
EC50 (KB 3–1 cells; Homo sapiens, KB 3-1, 48 h): 186 nM

— PMC10791069 (SLAS discovery : advancing life sciences R & D, 2019)
